“Also recorded” adds a separate entry of the source. Like-named read-outs stand apart in the source and are kept apart here.

In one series the target is hIPMK (Homo sapiens, UniProt Q8NFU5). Put plainly: hIPMK Adapta TR-FRET kinase assay. The format is biochemical. As to conditions: for fold higher IC50 (reduction in inhibitory activity) against hIPMK compared to 2: relative to compound 2.
A further series deals with T1, hIP6K2 (Homo sapiens, UniProt Q9UHH9).
T1 sequence (Q9UHH9 1-426): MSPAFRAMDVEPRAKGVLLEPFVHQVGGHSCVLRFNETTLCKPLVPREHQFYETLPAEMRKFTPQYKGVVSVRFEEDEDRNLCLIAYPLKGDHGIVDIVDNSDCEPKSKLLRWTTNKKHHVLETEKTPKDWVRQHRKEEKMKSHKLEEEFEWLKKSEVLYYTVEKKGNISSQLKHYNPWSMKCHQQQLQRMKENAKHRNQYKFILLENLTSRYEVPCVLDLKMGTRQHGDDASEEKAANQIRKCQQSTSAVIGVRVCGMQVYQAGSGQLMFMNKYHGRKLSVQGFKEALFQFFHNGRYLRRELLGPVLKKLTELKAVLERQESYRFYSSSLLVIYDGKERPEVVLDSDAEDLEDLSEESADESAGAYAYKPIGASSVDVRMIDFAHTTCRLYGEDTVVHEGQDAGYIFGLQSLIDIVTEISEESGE
Put plainly: hIP6K2 Adapta TR-FRET kinase assay. Type of series: biochemical. As to conditions: for fold higher IC50 against hIP6K2 compared to 3: relative to compound 3; for fold higher IC50 against hIP6K2 compared to 5: relative to compound 5. On the technique in general: Time-resolved FRET reads energy transfer from a long-lived donor to a nearby acceptor.

The test system of series [1] is AKT activity in HCT116 cells. Put plainly: AKT activity. The format is cell-based, human. As to conditions: 3 h. The method in brief:
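HCT116 cells, 1 day post-confluent, were exposed 3 h to 10 µM TNP, 2.5 µM test compound or DMSO vehicle (0.1% final). Cells were PBS-washed and lysed in cold Tris-HCl pH 7.4 buffer with 1% Triton X-100 plus protease-phosphatase inhibitors. Blots of 20 µg protein were probed for T308 p-AKT and total AKT. The p-AKT/total ratio was normalized to the gel sum; means ± standard errors, n=5, Dunnett ANOVA.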

The subject of series [2] is AKT activity in 3T3-L1 preadipocytes. Put plainly: AKT activity. As to conditions: 3 h. The format is cell-based. The method in brief: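 Lysates were made in ice-cold Tris-HCl pH 7.4/NaCl/1% Triton X-100 with protease-phosphatase inhibitors and cleared at 4 °C. Blots of 20 µg protein were probed for p-AKT T308 and total AKT. Ratios were normalized to the per-gel sum; n=3, Dunnett ANOVA vs DMSO.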

In series [3] the test system is IP6K activity (InsP levels) in HEK293 cells. Put plainly: HPLC analysis of InsP5, InsP6 and InsP7 levels in HEK293 cells. Type of series: cell-based. To be noted: HEK293, 2.5 µM, 3.5 h. The method in brief: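 HEK293 cells were labeled with [³H]inositol (20 µCi/ml), then treated 3.5 h with 2.5 µM test compound in DMSO (0.1% final) or vehicle. Cells were quenched with perchloric acid, and extracted [³H]InsP5, InsP6 and InsP7 were resolved by CarboPac HPLC. Values are means ± standard errors, n=3; one-way ANOVA (Dunnett) vs DMSO control.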

Series [4] deals with IP6K / IPMK activity (InsP7, InsP5, InsP6 levels) in HCT116 cells. Type of series: cell-based, human.
The test system of the next series is IP6K. To be noted: prior report; cited from earlier work.
For series [5] the following is noted: cited from earlier work.

hIPMK, sequence (Q8NFU5 whole entry): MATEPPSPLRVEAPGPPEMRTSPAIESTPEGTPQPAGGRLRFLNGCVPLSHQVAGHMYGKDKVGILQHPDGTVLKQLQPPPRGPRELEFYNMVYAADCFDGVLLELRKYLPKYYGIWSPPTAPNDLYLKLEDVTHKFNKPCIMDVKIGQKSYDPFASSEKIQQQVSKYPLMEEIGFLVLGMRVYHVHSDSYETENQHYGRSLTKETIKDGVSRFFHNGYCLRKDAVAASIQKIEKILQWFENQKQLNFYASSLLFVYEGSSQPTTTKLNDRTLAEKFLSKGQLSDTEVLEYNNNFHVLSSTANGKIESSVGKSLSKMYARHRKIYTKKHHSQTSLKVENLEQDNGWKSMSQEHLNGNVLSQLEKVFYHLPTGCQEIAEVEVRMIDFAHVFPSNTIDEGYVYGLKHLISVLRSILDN

Consider `O=C1C[C@@H](c2ccc(O)c(O)c2)Oc2cc(O)cc(O)c21` [Compound 16, Eriodictyol], for which, on hIPMK (relative to compound 3), the “fold loss of activity against hIPMK compared to 3” value was more than 5.5 fold. Further, the “fold higher IC50 against hIP6K2 compared to 3” value on hIP6K2 is 19 fold.

For `O=[N+]([O-])c1ccc(CNc2nc(NCc3cccc(C(F)(F)F)c3)nc3[nH]cnc23)cc1` [TNP, N2-(m-(trifluoromethyl)benzyl) N6-(p-nitrobenzyl)purine, reference compound], the “effect upon AKT activity (p-AKT T308 / total AKT)” value was “did not affect AKT activity” in series [1] (HCT116, 10 µM TNP) and “increased” in series [2] (3T3-L1, 1 µM TNP).

With `O=c1cc(-c2ccc(O)c(O)c2)oc2cccc(O)c12` [Compound 9, 5,3’,4’-Trihydroxyflavone], the “fold higher IC50 against hIP6K2 compared to 3” value at hIP6K2 is recorded as 6 fold.

With `O=c1cc(-c2ccc(O)cc2)oc2cc(O)cc(O)c12` [Compound 5, Apigenin], the “fold higher IC50 against hIP6K2 compared to 2” value at hIP6K2 (relative to compound 2) came out at 10 fold.

On to `COc1ccc(-c2cc(=O)c3c(O)cc(O)cc3o2)cc1O` [Compound 7, Diosmetin], for which, in series [1] (HCT116, 2.5 µM), the “effect upon AKT activity (p-AKT T308 / total AKT)” value is “did not observe any statistically-significant effect”. Further, in series [3], the “effect on InsP5 levels” value is reported as “not affected”, the “effect on InsP6 levels” value is reported as “not affected” and the “effect on InsP7 levels” value was “reduced InsP7 levels”. Further, the “effect upon AKT activity (p-AKT T308 / total AKT)” value in series [2] (3T3-L1, 2.5 µM) is on record as “increased”. Moreover, the “effect on InsP7 synthesis / levels” value in series [4] (HCT116, 2.5 µM, 3.5 hr) is recorded as “inhibited InsP7 synthesis; also recorded: most effective inhibitor of InsP7 levels”. For the same molecule, in series [4] (HCT116, 2.5 µM, time course), the “effect on InsP5” value was “no effect”, the “effect on InsP6” value is recorded as “did not significantly alter” and the “effect on InsP7 synthesis” value is “most sustained inhibition of InsP7 synthesis”. In series [4] (intact HCT116 cells, 2.5 µM), the “reduction in IP6K activity” value is more than 70%.

On to `COc1cc(O)c2c(=O)c(O)c(-c3ccc(O)c(O)c3)oc2c1` [Compound 11, Rhamnetin], for which the “fold higher IC50 (reduction in inhibitory activity) against hIPMK compared to 2” value on hIPMK was found to be 6 fold. For the same molecule, at hIP6K2 (relative to compound 2), the “fold higher IC50 against hIP6K2 compared to 2” value was determined as 2.6 fold and the “fold increase in selectivity for hIP6K2 (vs hIPMK) compared to 2” value was found to be 2.4 fold. Also, in series [4] (HCT116, 2.5 µM, 3.5 hr), the “effect on InsP5 levels” value is listed as “not significantly affected”, the “effect on InsP6 levels” value is recorded as “not significantly affected” and the “effect on InsP7 synthesis / levels” value was “inability of 11 to reduce InsP7”.

Take `O=c1c(O)c(-c2ccc(O)cc2)oc2cc(O)cc(O)c12` [Compound 4, Kaempferol]: on hIPMK, the “fold higher IC50 (reduction in inhibitory activity) against hIPMK compared to 2” value is listed as 2 fold. Besides, on hIP6K2 (relative to compound 2), the “fold higher IC50 against hIP6K2 compared to 2” value worked out at 3.6 fold. Moreover, in series [4] (HCT116, 2.5 µM, 3.5 hr), the “effect on InsP5 levels” value is listed as “not significantly affected”, the “effect on InsP6 levels” value is “not significantly affected” and the “effect on InsP7 synthesis / levels” value is “inhibited InsP7 synthesis”.

Take `O=C1C[C@@H](c2ccc(O)cc2)Oc2cc(O)cc(O)c21` [Compound 17, Naringenin]: at hIP6K2, the “fold higher IC50 against hIP6K2 compared to 5” value is recorded as “at least 4 fold”.

With `COc1cc(-c2oc3cc(O)cc(O)c3c(=O)c2O)ccc1O` [Compound 6, Isorhamnetin], in series [4] (HCT116, 2.5 µM, 3.5 hr), the “effect on InsP5 levels” value is reported as “not significantly affected”, the “effect on InsP6 levels” value is given as “not significantly affected” and the “effect on InsP7 synthesis / levels” value is listed as “inhibited InsP7 synthesis”.

For `O=c1c(O)c(-c2cc(O)c(O)c(O)c2)oc2cc(O)cc(O)c12` [Compound 1, Myricetin], the “inhibition of IP6K” value in the series on IP6K is given as “inhibitor”. Besides, in series [4] (HCT116, 2.5 µM, 3.5 hr), the “effect on InsP5 levels” value was “not significantly affected”, the “effect on InsP6 levels” value is reported as “not significantly affected” and the “effect on InsP7 synthesis / levels” value is listed as “inhibited InsP7 synthesis; also recorded: only slightly altered InsP7 levels”.

In the case of `O=c1c(O)c(-c2ccc(O)c(O)c2)oc2cc(O)cc(O)c12` [Compound 2, Quercetin], in the series with IP6K, the “inhibition of IP6K” value is listed as “no inhibitory effect was observed”. Moreover, the “effect upon AKT activity (p-AKT T308 / total AKT)” value in series [1] (HCT116, 2.5 µM) is “did not observe any statistically-significant effect”. In series [3], the “effect on InsP5 levels” value was “not affected”, the “effect on InsP6 levels” value was “not affected” and the “effect on InsP7 levels” value is “reduced InsP7 levels”. Besides, in series [5], the “concentration recorded in the human small intestine and colon” value is 2500 nM. Also, in series [5] (even after dietary supplementation), the concentration in serum is not above 1000 nM. Also, in series [2] (3T3-L1, 2.5 µM), the “effect upon AKT activity (p-AKT T308 / total AKT)” value is given as “increased”. Besides, the “effect on InsP7 synthesis / levels” value in series [4] (HCT116, 2.5 µM, 3.5 hr) is “inhibited InsP7 synthesis”. Besides, in series [4] (HCT116, 2.5 µM, time course), the “effect on InsP5” value is given as “without significantly impacting”, the “effect on InsP6” value was “without significantly impacting”, the “reduction of InsP7 levels” value is 50 – 70% and the “time of greatest diminution in cellular InsP7 content” value is 30 min. In addition, in series [4] (HCT116, 10 μM, 3.5 h, representative HPLC, control 2160), the “total DPM of InsP7 peak” value is given as 195 DPM. For the same molecule, in series [4] (HCT116, 10 μM, 3.5 h, representative HPLC, control 14677), the “total DPM of InsP5 peak” value was 10,989 DPM. The “total DPM of InsP6 peak” value in series [4] (HCT116, 10 μM, 3.5 h, representative HPLC, control 36,327) is 39521 DPM. For the same molecule, in series [4] (HCT116, 10 µM, 3.5 hr), the “effect on InsP6 levels” value is “not affected” and the “reduction of InsP5 levels” value is reported as “approx. 25%”. Also, the “effect on InsP7 levels, dose dependence” value in series [4] (HCT116, 1–10 µM, 3.5 hr) is listed as “dose-dependent reductions in InsP7 levels”.

As to `COc1cc(O)c2c(=O)cc(-c3ccc(O)cc3)oc2c1` [Compound 10, Genkwanin], the “fold higher IC50 against hIP6K2 compared to 5” value on hIP6K2 is reported as 3 fold.

As for `O=c1cc(-c2ccc(O)c(O)c2)oc2cc(O)cc(O)c12` [Compound 3, Luteolin], the “fold higher IC50 (reduction in inhibitory activity) against hIPMK compared to 2” value at hIPMK is 2.4- to 3 fold. Also, the “fold higher IC50 against hIP6K2 compared to 2” value on hIP6K2 (relative to compound 2) was 1.9 fold. The “effect upon AKT activity (p-AKT T308 / total AKT)” value in series [1] (HCT116, 2.5 µM) was “did not observe any statistically-significant effect”. In series [3], the “effect on InsP5 levels” value is given as “not affected”, the “effect on InsP6 levels” value is on record as “not affected” and the “effect on InsP7 levels” value is given as “reduced InsP7 levels”. Also, in series [2] (3T3-L1, 2.5 µM), the “effect upon AKT activity (p-AKT T308 / total AKT)” value is “increased”. Besides, the “effect on InsP7 synthesis / levels” value in series [4] (HCT116, 2.5 µM, 3.5 hr) is on record as “inhibited InsP7 synthesis”.
